{"source": "ChEMBL document CHEMBL5370586", "about": "(J Nat Prod, 2023)", "key": {"[1]": {"tested_on": "DU-145", "test": "Antiproliferative activity against human DU-145 cells assessed as reduction in cell viability incubated for 72 hrs in serum deprivation condition by MTT assay", "type": "functional, cell-based", "details": "DU-145, 72 h", "in_short": "(§1)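 Cells seeded at 1 × 10^3 (DU145, PC-3), 6 × 10^3 (LNCaP), 2 × 10^3 (PWR-1E) or 4.5 × 10^3 (RWPE-1) per well and left to adhere 24 h. CBD (0–100 μM) then given for 72 h in serum-free medium. MTT added for 3 h at 37 °C, formazan dissolved in DMSO, absorbance read at 570 nm. Viability is % of vehicle; IC50 by nonlinear regression; at least three independent experiments.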"}, "[2]": {"tested_on": "PC-3", "test": "Antiproliferative activity against human PC3 cells assessed as reduction in cell viability incubated for 72 hrs in serum deprivation condition by MTT assay", "type": "functional, cell-based", "details": "PC-3, 72 h", "in_short": "as §1"}, "[3]": {"tested_on": "LNCaP", "test": "Antiproliferative activity against human LNCaP cells assessed as reduction in cell viability incubated for 72 hrs in serum deprivation condition by MTT assay", "type": "functional, cell-based", "in_short": "as §1"}, "[4]": {"tested_on": "DU-145", "test": "Antiproliferative activity against human DU-145 cells assessed as reduction in cell viability incubated for 72 hrs in presence of 10% FBS by MTT assay", "type": "functional, cell-based", "details": "DU-145, 72 h", "in_short": "(§2)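 Cells left to adhere 24 h, then exposed to CBD (0–100 μM) for 72 h in medium with 10% FBS. MTT incubation 3 h at 37 °C, DMSO solubilisation, A570. Viability relative to vehicle; IC50 from nonlinear regression; at least three independent experiments.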"}, "[5]": {"tested_on": "PC-3", "test": "Antiproliferative activity against human PC-3 cells assessed as reduction in cell viability incubated for 72 hrs in presence of 10% FBS by MTT assay", "type": "functional, cell-based", "details": "PC-3, 72 h", "in_short": "as §2"}, "[6]": {"tested_on": "LNCaP", "test": "Antiproliferative activity against human LNCap cells assessed as reduction in cell viability incubated for 72 hrs in presence of 10% FBS by MTT assay", "type": "functional, cell-based", "in_short": "as §2"}, "[7]": {"tested_on": "DU-145", "test": "Antiproliferative activity against human DU-145 cells assessed as reduction in cell count at IC50 concentration incubated for 48 hrs by flow cytometry analysis", "type": "functional, cell-based", "in_short": "(§3)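 Six-well seeding at 4 × 10^4 (DU145) or 3 × 10^4 (PC-3) cells per well; CBD for 48 h. Supernatant and trypsinised adherent cells pooled and resuspended in ice-cold PBS. Cells counted by flow cytometry with forward/side scatter gating; at least three independent experiments.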"}, "[8]": {"tested_on": "PC-3", "test": "Antiproliferative activity against human PC-3 cells assessed as reduction in cell count at IC50 concentration incubated for 48 hrs by flow cytometry analysis", "type": "functional, cell-based", "in_short": "as §3"}, "[9]": {"tested_on": "PC-3", "test": "Antiproliferative activity against human PC-3 cells assessed as reduction in cell colonies incubated for 48 hrs detached and reseeded without compound and measured after 7 days by glutaraldehyde/crystal violet staining based clonogenic assay relative to control", "type": "functional", "parameters": "scale not given: the % may be the effect or the level left", "in_short": "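PC-3 cells left to adhere 24 h, then treated 48 h. Detached and reseeded at 500 cells per well without drug, then grown 7 days at 37 °C, 5% CO2, with medium changed every 2–3 days. Colonies fixed and stained with glutaraldehyde/crystal violet and counted.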"}, "[10]": {"tested_on": "DU-145", "test": "Antiproliferative activity against human DU-145 cells assessed as reduction in cell confluency at 5 to 10 uM measured after 72 hrs by Hoechst 33342 staining based high content imaging fluorescence microscopic analysis", "type": "functional", "details": "dose 5-10 µM", "in_short": "(§4)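 DU145 or PC-3 cells seeded at 2 × 10^3 per well and given CBD at 1, 5 or 10 μM with serum for 72 h; staurosporine as positive control. Stained 30 min with Hoechst 33342 (1:5000), YO-PRO-1 (1:1000) and PI (1:1000). High-content imaging with a 63× water objective. Hoechst gave confluency, nucleus area and circularity; YO-PRO/PI gave healthy, early and late apoptotic fractions.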"}, "[11]": {"tested_on": "PC-3", "test": "Antiproliferative activity against human PC-3 cells assessed as reduction in cell confluency at 10 uM measured after 72 hrs by Hoechst 33342 staining based high content imaging fluorescence microscopic analysis", "type": "functional", "in_short": "as §4"}, "[12]": {"tested_on": "DU-145", "test": "Induction of cell death in human DU-145 cells assessed as reduction in cell nucleus area at 1 to 10 uM measured after 72 hrs by Hoechst 33342 staining based high content imaging fluorescence microscopic analysis", "type": "functional", "details": "dose 1-10 µM", "in_short": "as §4"}, "[13]": {"tested_on": "PC-3", "test": "Induction of cell death in human PC-3 cells assessed as reduction in cell nucleus area at 1 to 10 uM measured after 72 hrs by Hoechst 33342 staining based high content imaging fluorescence microscopic analysis", "type": "functional", "details": "dose 1-10 µM", "in_short": "as §4"}, "[14]": {"tested_on": "DU-145", "test": "Induction of cell death in human DU-145 cells assessed as reduction in cell nucleus circularity at 1 to 10 uM measured after 72 hrs by Hoechst 33342 staining based high content imaging fluorescence microscopic analysis", "type": "functional", "details": "dose 1-10 µM", "in_short": "as §4"}, "[15]": {"tested_on": "PC-3", "test": "Induction of cell death in human PC-3 cells assessed as reduction in cell nucleus circularity at 1 to 10 uM measured after 72 hrs by Hoechst 33342 staining based high content imaging fluorescence microscopic analysis", "type": "functional", "details": "dose 1-10 µM", "in_short": "as §4"}, "[16]": {"tested_on": "DU-145", "test": "Induction of apoptosis in human DU-145 cells assessed as reduction in fraction of healthy cells at 1 to 10 uM incubated for 72 hrs by YO-PRO and propidium iodide staining based high content imaging fluorescence microscopic analysis", "type": "functional, cell-based", "details": "dose 1-10 µM", "in_short": "as §4"}, "[17]": {"tested_on": "PC-3", "test": "Induction of apoptosis in human PC-3 cells assessed as reduction in fraction of healthy cells at 1 to 10 uM incubated for 72 hrs by YO-PRO and propidium iodide staining based high content imaging fluorescence microscopic analysis", "type": "functional, cell-based", "details": "dose 1-10 µM", "in_short": "as §4"}, "[18]": {"tested_on": "DU-145", "test": "Induction of apoptosis in human DU-145 cells assessed as early apoptotic cells at 1 to 10 uM incubated for 72 hrs by YO-PRO and propidium iodide staining based high content imaging fluorescence microscopic analysis", "type": "functional, cell-based", "details": "dose 1-10 µM", "in_short": "as §4"}, "[19]": {"tested_on": "DU-145", "test": "Induction of apoptosis in human DU-145 cells assessed as late apoptotic cells at 1 to 10 uM incubated for 72 hrs by YO-PRO and propidium iodide staining based high content imaging fluorescence microscopic analysis", "type": "functional, cell-based", "details": "dose 1-10 µM", "in_short": "as §4"}, "[20]": {"tested_on": "PC-3", "test": "Induction of apoptosis in human PC-3 cells assessed as early apoptotic cells at 1 to 10 uM incubated for 72 hrs by YO-PRO and propidium iodide staining based high content imaging fluorescence microscopic analysis", "type": "functional, cell-based", "details": "dose 1-10 µM", "in_short": "as §4"}, "[21]": {"tested_on": "PC-3", "test": "Induction of apoptosis in human PC-3 cells assessed as late apoptotic cells at 1 to 10 uM incubated for 72 hrs by YO-PRO and propidium iodide staining based high content imaging fluorescence microscopic analysis", "type": "functional, cell-based", "details": "dose 1-10 µM", "in_short": "as §4"}, "[22]": {"tested_on": "DU-145", "test": "Induction of apoptosis in human DU-145 cells at IC50 concentration incubated for 48 hrs by YO-PRO and PI staining based flow cytometry analysis", "type": "functional, cell-based", "in_short": "(§5)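 After 48 h CBD, DU145 (4 × 10^4 per well) or PC-3 (3 × 10^4 per well) supernatant and trypsinised cells pooled. Stained in ice-cold PBS with YO-PRO (1:1000) and propidium iodide (1:1000). Flow cytometry gated live, early apoptotic and late apoptotic cells and DNA fragmentation.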"}, "[23]": {"tested_on": "PC-3", "test": "Induction of apoptosis in human PC-3 cells at IC50 concentration incubated for 48 hrs by YO-PRO and PI staining based flow cytometry analysis", "type": "functional, cell-based", "in_short": "as §5"}, "[24]": {"tested_on": "PC-3", "test": "Inhibition of cell invasion in human PC-3 cells incubated for 48 hrs by crystal violet staining based microscopic analysis relative to control", "type": "functional"}, "[25]": {"tested_on": "DU-145", "test": "Antiproliferative activity against human DU-145 cells assessed as reduction in cell viability incubated for 72 hrs in presence of SR141716 by MTT assay", "type": "functional, cell-based", "in_short": "(§6)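 DU145 or PC-3 cells pretreated 1 h with SR141716 (CB1 antagonist), SR144528 (CB2 antagonist), capsazepine (TRPV1 antagonist) or LPI (GPR55 agonist), then given CBD for 72 h. MTT read-out as % of vehicle. Compared with CBD alone by t-test; at least three independent experiments.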"}, "[26]": {"tested_on": "DU-145", "test": "Antiproliferative activity against human DU-145 cells assessed as reduction in cell viability incubated for 72 hrs in presence of SR144528 by MTT assay", "type": "functional, cell-based", "in_short": "as §6"}, "[27]": {"tested_on": "DU-145", "test": "Antiproliferative activity against human DU-145 cells assessed as reduction in cell viability incubated for 72 hrs in presence of capsazepine by MTT assay", "type": "functional, cell-based", "in_short": "as §6"}}, "note": "Active and inactive are the calls of the source. The calls are words filed in the database; no cut-off is given here.", "data": [{"molecule": "C=C(C)[C@@H]1CCC(C)=C[C@H]1c1c(O)cc(CCCCC)cc1O", "note": "[CANNABIDIOL]", "values": [{"measurement": "IC50", "setting": "[1]", "value": 1500, "unit": "nM"}, {"measurement": "IC50", "setting": "[2]", "value": 2900, "unit": "nM"}, {"measurement": "IC50", "setting": "[3]", "value": 2600, "unit": "nM"}, {"measurement": "IC50", "setting": "[4]", "value": 12.3, "unit": "µM"}, {"measurement": "IC50", "setting": "[5]", "value": 10.5, "unit": "µM"}, {"measurement": "IC50", "setting": "[6]", "value": 18, "unit": "µM"}, {"measurement": "Activity", "setting": "[7]", "value": "Active"}, {"measurement": "Activity", "setting": "[8]", "value": "Active"}, {"measurement": "Activity", "setting": "[9]", "value": "~25", "unit": "%"}, {"measurement": "Activity", "setting": "[10]", "value": "Active"}, {"measurement": "Activity", "setting": "[11]", "value": "Active"}, {"measurement": "Activity", "setting": "[12]", "value": "inactive"}, {"measurement": "Activity", "setting": "[13]", "value": "inactive"}, {"measurement": "Activity", "setting": "[14]", "value": "inactive"}, {"measurement": "Activity", "setting": "[15]", "value": "inactive"}, {"measurement": "Activity", "setting": "[16]", "value": "inactive"}, {"measurement": "Activity", "setting": "[17]", "value": "inactive"}, {"measurement": "Activity", "setting": "[18]", "value": "inactive"}, {"measurement": "Activity", "setting": "[19]", "value": "inactive"}, {"measurement": "Activity", "setting": "[20]", "value": "inactive"}, {"measurement": "Activity", "setting": "[21]", "value": "inactive"}, {"measurement": "Activity", "setting": "[22]", "value": "inactive"}, {"measurement": "Activity", "setting": "[23]", "value": "inactive"}, {"measurement": "inhibition (INH)", "setting": "[24]", "value": "~30", "unit": "%"}, {"measurement": "Activity", "setting": "[25]", "value": "Active"}, {"measurement": "Activity", "setting": "[26]", "value": "Active"}, {"measurement": "Activity", "setting": "[27]", "value": "Active"}]}]}
